NPY Y2 blocker = antagonists of human neuropeptide Y receptor Y2; AID 793; NPY-Y2 expressing cells, antagonist mode; P49146; inhibition, % at 2.7 µM; hit rate 0.99% among 140,000; in the data active = inhibition above about 17%;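 also: 0% = vehicle with agonist challenge and 100% = reference antagonist with challenge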
Measles CPE = protection of cells from measles virus | AID 841 | Measles virus-infected cells, CPE protection, absorbance | hit rate 1.5% among 140,000 | protection (pct of control), % at 4 µM; in the data active = protection mostly above about 24%, no sharp cut-off; inactive = mostly below about 26%
Rad51 HR inh = blocks human Rad51 in homologous recombination; Q06609; hRad51 DNA strand exchange, fluorescence dequenching; inhibition, % at 10 µM; hit rate 0.085% among 200,000;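 active = inhibition above 40% at the single screening dose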;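 also: 0% = DMSO control wells and 100% = blanks with heterologous ssDNA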
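Assay system: Human Rad51 nucleoprotein filaments preassembled on unlabelled ssDNA | Reagent: Donor/quencher-labelled 47-bp dsDNA substrate | Doses: One concentration, 10 µM final | Times: 37 °C 15-min filament assembly, 30-min compound preincubation, 15-min exchange | Technique: Fluorescein emission 520 nm, excitation 485 nm | Benchmarks: Plate control and blank wells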
NPY-Y1 PAM-ag = human NPY-Y1 potentiation or agonism, primary screen. P25929. NPY-Y1 expressing cells, potentiator/agonist activation. activation, % at 3.6 µM. hit rate 0.37% among 220,000; in the data active = activation above about 33%, passing the limit was not always enough;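 also: cells stimulated with NPY at EC10 then isoproterenol at EC100; 0% = low agonist plus stimulus and 100% = saturating agonist plus stimulus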
Target sequence (P25929 whole entry, looked up): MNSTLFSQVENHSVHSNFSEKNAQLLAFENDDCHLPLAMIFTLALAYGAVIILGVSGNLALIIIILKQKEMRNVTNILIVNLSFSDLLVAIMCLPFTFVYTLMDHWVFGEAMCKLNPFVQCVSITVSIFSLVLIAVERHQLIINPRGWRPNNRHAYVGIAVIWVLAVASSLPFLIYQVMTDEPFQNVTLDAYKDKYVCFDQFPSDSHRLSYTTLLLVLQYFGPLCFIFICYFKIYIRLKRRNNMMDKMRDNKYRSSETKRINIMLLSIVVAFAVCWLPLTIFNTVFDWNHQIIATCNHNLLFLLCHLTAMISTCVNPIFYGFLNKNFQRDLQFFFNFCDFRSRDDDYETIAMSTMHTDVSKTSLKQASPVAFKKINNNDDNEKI
NPY-Y1 antag = blocks the human neuropeptide Y Y1 receptor | inhibition, % at 3.6 µM | HEK293-CNG Y1 cells, membrane potential fluorescence; NPY at EC95, then isoproterenol | hit rate 1% among 200,000;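 active = inhibition above the campaign mean inhibition of all tested compounds plus 3 SD, cut at about 20% in these data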;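 also: 0% = DMSO wells given NPY plus isoproterenol and 100% = isoproterenol alone without NPY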
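System: HEK293 cells with Y1 receptor plus CNG channel / Probe or stimulus: NPY 25 nM then isoproterenol 1 µM plus Ro 20-1724 25 µM / Compound: one concentration, 3.6 µM, in 0.4% DMSO / Schedule: compound incubation 1 h at room temperature, readout 45 min post-stimulation / Measured by: membrane potential fluorescence / Read-out: % inhibition of NPY effect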
NPY-Y2 PAM-ag = human NPY-Y2 potentiation or agonism, primary screen; activation, % at 3.6 µM; cells expressing NPY-Y2, potentiator/agonist read-out; P49146; hit rate 0.45% among 220,000; in the data active = activation above about 27%;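 also: cells stimulated with NPY near EC25 plus isoproterenol at EC100; 0% = vehicle plus submaximal agonist and 100% = vehicle plus saturating agonist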
NPY1 antag ctr = antagonizes human NPY-Y1, counter-screen to NPY-Y2 antagonists; cell-based NPY-Y1 antagonism counterscreen; shares compounds with NPY Y2 blocker; inhibition, % at 3.6 µM; hit rate 19% among 710; in the data active = inhibition above about 20%;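 also: cells challenged with NPY then isoproterenol with cAMP sensed through a CNG channel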
NPY-Y2 ant conf = confirmation of human neuropeptide Y receptor Y2 antagonists. shares compounds with NPY Y2 blocker. inhibition, % at 2.8 µM. AID 1257. hit rate 32% among 710. HEK293 NPY-Y2 CNG channel, membrane potential fluorescence;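 active = mean inhibition of triplicate wells above the hit cutoff set in the primary screen, cut at about 17% in these data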;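 also: 0% = DMSO with NPY challenge and 100% = BIIE0246 high control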
Active calls of the source: *; . = not tested or not shown. Hits are enriched below; roughly 2.8% of the tested compounds scored in any of these assays.

SMILES	NPY Y2 blocker	Measles CPE	Rad51 HR inh	NPY-Y1 PAM-ag	NPY-Y1 antag	NPY-Y2 PAM-ag	NPY1 antag ctr	NPY-Y2 ant conf
CSc1oc(-c2ccco2)nc1S(=O)(=O)c1ccccc1	-1	2	3	-12	2	-7	.	.
COc1cc(/C=N/n2cnnc2)ccc1OCc1ccc(C)cc1	40*	2	2	-42	19	-20	16	32*
O=[N+]([O-])c1cc(S(=O)(=O)Nc2ccccc2)ccc1NCc1cccnc1	-1	14	-2	-21	-1	-6	.	.
Brc1ccccc1OCCOCCOc1cccc2cccnc12	7	31	16	-16	8	-29	.	.
O=C(Nc1ccc(F)cc1F)c1ccc(COc2c(F)c(F)cc(F)c2F)o1	18*	4	6	-40	11	-27	10	9
Cc1nc2ccccc2cc1OCc1ccc(Cl)cc1	19*	1	1	-70	10	-4	22*	17*
O=C(CSc1nnnn1-c1ccc(Cl)cc1)NC(=O)Nc1ccc2c(c1)OCCO2	20*	29	5	-5	17	-3	15	15
O=C(c1ccco1)N(CCC(c1ccccc1)c1ccco1)Cc1ccccc1 (centres undefined)	18*	18	-2	3	15	2	4	7
COc1ccc(C2Nc3ccccc3C(=O)N2c2ccc(C)cc2)cc1Cn1nnc2ccccc21 (centres undefined)	2	9	3	13	14	1	.	.
CCCCSc1nnc(-c2ccc(C)cc2)c2ccccc12	18*	14	1	8	7	2	9	13
COC(=O)c1cc(Cl)c(NC(=O)c2ccc(C(C)(C)C)cc2)cc1OC	18*	6	-6	-70	10	-46	16	31*
COc1cc(/C=N/NC(=O)CN(CCc2ccccc2)S(=O)(=O)c2ccc(NC(C)=O)cc2)cc(OC)c1OC	0	31	2	-4	-3	1	.	.
CCOC(=O)NS(=O)(=O)c1ccc(CCNC(=O)c2cc(C)on2)cc1	0	5	-5	9	-5	7	.	.
C=C(C)C1CC=C(C)/C(=N\NC(=S)Nc2ccc(C)cc2)C1 (centres undefined)	9	5	6	-6	6	-16	.	.
CC(C)(C)OC(=O)CNC(=O)c1nc[nH]c1C(=O)NCC(=O)OC(C)(C)C	.	.	-6	.	.	.	.	.
O=C(Cc1ccccc1[N+](=O)[O-])NCCCN1CCOCC1	.	.	13	-6	-3	-10	.	.
C/C(CCC(=O)OC[C@H]1O[C@H](C#Cc2ccccc2)C=C[C@@H]1Oc1ccc(C)cc1)=N\O[C@@H](C)CN1CCCCc2nc(C)c(C)cc21	22*	6	.	-15	4	-17	9	9
Cc1ccc(C(=O)NCC(=O)OCC(=O)/C=C2\N(C)c3ccccc3C2(C)C)cc1C	6	5	10	-2	6	-5	.	.
CCCNC(=O)COC(=O)/C=C/c1ccc2c(c1)OCO2	24*	7	5	-15	9	-12	11	7
O=C(OCC(=O)N1CCCc2ccccc21)c1cncc(Br)c1	3	13	1	-11	-6	7	.	.
O=C(NC1CCCC1)C(c1cccs1)N(Cc1ccco1)C(=O)c1csnn1 (centres undefined)	-1	8	-7	-27	3	9	.	.
CCOC(=O)CSc1ncc(OC)c(Sc2ccc(Cl)cc2)n1	21*	44	-3	-34	14	-19	4	9
Cc1cccc(/C(N)=N/OC(=O)COc2ccccc2Cl)c1	19*	15	.	-28	5	6	8	15
CC1CCc2nc(N)c(C#N)c(-c3ccncc3)c2C1 (centres undefined)	-2	19	5	15	-3	1	.	.
Cc1ccc(NC(=S)NCc2ccc3c(c2)OCO3)c(C)c1	21*	5	3	-9	6	-20	7	10
SMILES	NPY Y2 blocker	Measles CPE	Rad51 HR inh	NPY-Y1 PAM-ag	NPY-Y1 antag	NPY-Y2 PAM-ag	NPY1 antag ctr	NPY-Y2 ant conf
CC(=O)Nc1ccccc1O	0	28	2	0	3	5	.	.
CCC1(CC)Cc2ccccc2C(C2=C(O)CC(C)(C)CC2=O)=N1	3	20	.	20	8	6	.	.
CS(=O)(=O)N(Cc1ccc(Cl)cc1)c1ccc(C(=O)N/N=C/c2cc3ccccc3nc2Cl)cc1	-2	16	-4	8	2	-3	.	.
Brc1ccc2c(c1)OCCOCCOCCOCCOCCOCCO2	3	6	22	-2	-2	-7	.	.
COc1ccc(-c2ccc(C(=O)O)c(=O)[nH]2)cc1	.	.	3	-8	-3	6	.	.
Cc1ccccc1NC(=O)/C=C/c1cccc(C(F)(F)F)c1	5	24	1	3	7	-5	.	.
Clc1ccc(OCCOCCOc2cccc3cccnc23)c(Br)c1	18*	3	.	-66	1	-17	24*	53*
COc1ccc(S(=O)(=O)N(CC(=O)O)c2ccccn2)cc1	-1	15	.	7	9	18	.	.
CCC[C@@H]1CCCO[C@@](C(=O)NCc2cc(C)n(C)n2)(C(F)(F)F)C1	.	.	-6	.	.	.	.	.
COc1ccc(CN2CCN(c3ncccn3)CC2)c(OC)c1	18*	2	0	18	15	1	1	0
COc1cccc(C(=O)Nc2ccc(S(=O)(=O)Nc3cc(C)nc(C)n3)cc2)c1	.	.	.	-3	3	-9	.	.
Cn1cc(Cl)c(C(=O)N/N=C/c2ccc(OS(=O)(=O)c3ccccc3)cc2)n1	3	13	12	-3	7	7	.	.
CSc1nnc(C)c(=O)n1COC(=O)c1ccc(S(=O)(=O)N(C)C)cc1	0	1	1	10	0	0	.	.
OC12CCCCC1C(c1ccc3c(c1)OCO3)N(Cc1ccc(F)cc1)CC2 (centres undefined)	10	24	6	2	15	8	.	.
CCC(C)(C(=O)NC1CCCC1)N(Cc1ccco1)C(=O)c1ccccn1 (centres undefined)	23*	18	-11	-14	18	-13	14	8
CCOc1cc(C(=O)N/N=C\c2cn(CC)nc2C)cc(OCC)c1OCC	1	2	.	-15	2	-12	.	.
CCOC(=O)c1c(-c2ccccc2)oc2ccc(O)c(CN(C)C)c12	25*	4	-5	-49	22*	-35	.	.
Cc1cc(/C=N/n2cnnc2)c(C)n1-c1ccc(OCc2ccc(Cl)cc2Cl)cc1	22*	3	.	-58	8	-9	21*	24*
COc1ccc(N2CCN(S(=O)(=O)c3ccc4c(c3)OCCO4)CC2)cc1	.	.	28	-10	2	-15	.	.
O=C(COC(=O)/C=C/c1ccc(F)cc1)Nc1ccccc1-c1ccccc1	18*	15	.	-19	3	-3	12	14
